Assay results from ChEMBL document CHEMBL3120062, “Novel 8-(p-substituted-phenyl/benzyl)xanthines with selectivity for the A2A adenosine receptor possess bronchospasmolytic activity” (Eur J Med Chem, 2014).
Active and inactive are the calls of the source. No cut-off for these calls is given here.

Legend:
[1] = biological target: T1, Adenosine receptor A1 (Homo sapiens, UniProt P30542); test: Displacement of [3H]-CCPA from human recombinant adenosine A1 receptor expressed in CHO cell membranes after 3 hrs by microbeta counting analysis
T1 sequence (P30542 whole entry): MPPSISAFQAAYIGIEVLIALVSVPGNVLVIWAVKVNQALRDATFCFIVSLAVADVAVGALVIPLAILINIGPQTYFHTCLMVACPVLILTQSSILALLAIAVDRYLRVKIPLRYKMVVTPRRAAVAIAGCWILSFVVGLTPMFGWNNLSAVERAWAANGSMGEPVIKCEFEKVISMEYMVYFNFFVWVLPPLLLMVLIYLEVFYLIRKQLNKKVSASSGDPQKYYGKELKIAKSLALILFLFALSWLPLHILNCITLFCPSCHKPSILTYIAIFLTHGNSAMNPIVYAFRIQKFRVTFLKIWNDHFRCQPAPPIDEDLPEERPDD
Procedure, shortened: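 Human A1 receptor stably expressed in CHO cells. Crude membranes (10-50 µg protein) in 50 mM Tris/HCl pH 7.4 were incubated with [3H]CCPA (1 nM) for 3 h at 25 °C, then filtered, washed with ice-cold buffer and counted by scintillation. Nonspecific binding was defined with theophylline. Ki came from non-linear curve fitting; geometric means of 3–5 experiments.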

[2] = tested on: Cavia porcellus; test: Bronchospasmolytic activity in histamine aerosol-induced Dunkin-Hartley guinea pig assessed as time required for onset of bronchospasm at 50 mg/kg, po pretreated for 1 hr followed by histamine aerosol-challenge (reference value: 67 +/- 2 seconds); type: functional
[3] = biological target: Adenosine receptor A2a (Homo sapiens, UniProt P29274); test: Displacement of [3H]-NECA from human recombinant adenosine A2A receptor expressed in CHO cell membranes after 3 hrs by microbeta counting analysis
Procedure, shortened: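 Crude membranes (10-50 µg protein) from CHO cells stably expressing the human A2A receptor, in 50 mM Tris/HCl pH 7.4. Incubated with [3H]NECA (10 nM) for 3 h at 25 °C, then filtered, washed with ice-cold buffer and scintillation counted. Nonspecific binding was defined with R-PIA. Ki came from non-linear curve fitting; geometric means of 3–5 experiments.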

[4] = tested on: Cavia porcellus; test: Bronchospasmolytic activity in histamine aerosol-induced Dunkin-Hartley guinea pig assessed as duration of jerks at 50 mg/kg, po pretreated for 1 hr followed by histamine aerosol-challenge (reference value: 172 +/- 4 seconds); type: functional
[5] = biological target: T2, Adenosine receptor A3 (Homo sapiens, UniProt P0DMS8); test: Displacement of [3H]-HEMADO from human recombinant adenosine A3 receptor expressed in CHO cell membranes after 3 hrs by microbeta counting analysis
T2 sequence (P0DMS8 whole entry): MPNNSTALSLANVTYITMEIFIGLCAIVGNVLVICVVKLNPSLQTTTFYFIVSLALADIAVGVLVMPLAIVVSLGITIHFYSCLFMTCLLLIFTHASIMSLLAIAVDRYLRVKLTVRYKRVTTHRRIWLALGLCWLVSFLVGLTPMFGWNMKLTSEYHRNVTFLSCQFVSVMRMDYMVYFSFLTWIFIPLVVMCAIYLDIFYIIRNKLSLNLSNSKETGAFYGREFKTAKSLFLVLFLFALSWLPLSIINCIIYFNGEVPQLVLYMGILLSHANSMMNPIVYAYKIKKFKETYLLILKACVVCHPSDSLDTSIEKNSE
Procedure, shortened: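 Human A3 receptor in stably transfected CHO cell membranes (10-50 µg protein), resuspended in 50 mM Tris/HCl, 10 mM MgCl2, 1 mM EDTA, pH 8.25. Incubated with [3H]HEMADO (1 nM) for 3 h at 25 °C, then filtered, washed and scintillation counted. Nonspecific binding was defined with R-PIA. Ki came from non-linear curve fitting; geometric means of 3–5 experiments.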

[6] = tested on: Cavia porcellus; test: Bronchospasmolytic activity in histamine aerosol-induced Dunkin-Hartley guinea pig assessed as survival at 50 mg/kg, po pretreated for 1 hr followed by histamine aerosol-challenge relative to control; type: functional
Procedure, shortened: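 Male Dunkin Hartley guinea pigs (250 ± 30 g), 4 per group, fasted overnight. Each animal was given test drug, theophylline or vehicle at 50 mg/kg by mouth in CMC + distilled water, 1 h before challenge. It was then exposed singly in a histamine chamber to 5 ml of 1% histamine aerosolised over 1 min. Onset, jerk duration, severity and death or survival were recorded. Survival is given as % of the group.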

[7] = biological target: T3, Adenosine receptor A2b (Homo sapiens, UniProt P29275); test: Binding affinity to human recombinant adenosine A2B receptor expressed in CHO cell membranes assessed as inhibition of NECA-stimulated adenylyl cyclase activity after 20 mins
T3 sequence (P29275 whole entry): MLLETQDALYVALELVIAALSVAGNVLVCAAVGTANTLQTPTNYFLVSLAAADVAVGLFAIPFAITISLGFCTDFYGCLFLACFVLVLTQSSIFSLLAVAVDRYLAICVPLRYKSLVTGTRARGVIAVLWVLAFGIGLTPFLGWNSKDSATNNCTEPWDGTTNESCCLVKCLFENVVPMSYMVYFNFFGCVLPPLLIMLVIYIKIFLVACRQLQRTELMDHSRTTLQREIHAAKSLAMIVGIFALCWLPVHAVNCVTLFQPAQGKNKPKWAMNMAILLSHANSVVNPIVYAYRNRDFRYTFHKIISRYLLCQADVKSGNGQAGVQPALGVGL
Procedure, shortened: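 Membranes from CHO cells stably expressing the human A2B receptor, prepared fresh by one 54,000 g spin and used immediately in 50 mM Tris/HCl pH 7.4. Concentration-dependent inhibition of NECA-stimulated adenylyl cyclase was measured with about 150,000 cpm [α-32P]ATP for 20 min. Ki was calculated from IC50 with the Cheng–Prusoff equation. Geometric means of 3–5 experiments.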

[8] = species: Homo sapiens; test: Selectivity ratio of Ki for human recombinant adenosine A1 receptor to Ki for human recombinant adenosine A2A receptor
[9] = species: Homo sapiens; test: Selectivity ratio of Ki for human recombinant adenosine A2B receptor to Ki for human recombinant adenosine A2A receptor
[10] = tested on: Cavia porcellus; test: Bronchospasmolytic activity in histamine aerosol-induced Dunkin-Hartley guinea pig assessed as severity of bronchospasm at 50 mg/kg, po pretreated for 1 hr followed by histamine aerosol-challenge; type: functional, organism-based; parameters: dose 50 mg/kg
[11] = species: Homo sapiens; test: Selectivity ratio of Ki for human recombinant adenosine A3 receptor to Ki for human recombinant adenosine A2A receptor

Chain of Adenosine receptor A2a (P29274 whole entry): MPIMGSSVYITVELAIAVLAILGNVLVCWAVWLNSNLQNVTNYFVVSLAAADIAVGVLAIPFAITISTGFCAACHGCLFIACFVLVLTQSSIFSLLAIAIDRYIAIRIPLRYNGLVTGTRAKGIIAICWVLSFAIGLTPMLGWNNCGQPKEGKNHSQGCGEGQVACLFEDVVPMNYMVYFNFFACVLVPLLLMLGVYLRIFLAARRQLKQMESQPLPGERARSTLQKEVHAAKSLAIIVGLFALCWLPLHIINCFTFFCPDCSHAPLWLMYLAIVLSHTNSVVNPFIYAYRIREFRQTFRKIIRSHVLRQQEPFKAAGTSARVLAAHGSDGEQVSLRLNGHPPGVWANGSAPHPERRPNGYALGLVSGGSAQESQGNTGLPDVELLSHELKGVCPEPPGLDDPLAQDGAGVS

Row | SMILES | Ki [1] [nM] | Time [2] [s] | Ki [3] [nM] | Time [4] [s] | Ki [5] [nM] | survival at 50 mg/kg [6] [%] | Ki [7] [nM] | Ratio Ki [8] | Ratio Ki [9] | Activity [10] | Ratio Ki [11]
1 | Cn1c(=O)c2[nH]c(Cc3ccc(OCCCCl)cc3)nc2n(C)c1=O | > 30000 | 75 | > 10000 | 44 | > 30000 | 50 | > 10000 |  |  |  | 
2 | Cn1c(=O)c2[nH]c(-c3ccc(OCCCN4CCN(Cc5ccccc5Cl)CC4)cc3)nc2n(C)c1=O | 1850 | 109 | 120 |  | 6890 | 100 | 170 | 15 | 1.4 | Active | 57
3 | Cn1c(=O)c2[nH]c(-c3ccc(OCCCCl)cc3)nc2n(C)c1=O | > 10000 | 114 | 45 | 30 | > 30000 | 100 | > 10000 | > 220 | > 220 |  | > 670
4 | Cn1c(=O)c2[nH]c(-c3ccc(OC4CCCC4)cc3)nc2n(C)c1=O | > 30000 | 72 | 72 | 35 | > 10000 | 50 | 1000 | > 420 | 14 |  | > 420
5 | CCN(CC)CCOc1ccc(-c2nc3c([nH]2)c(=O)n(C)c(=O)n3C)cc1 | 1590 | 115 | 250 | 49 | 6820 | 75 | 2590 | 6.4 | 10 |  | 27
6 | Cn1c(=O)c2[nH]c(Cc3ccc(OCCCN4CCOCC4)cc3)nc2n(C)c1=O | > 30000 | 108 | > 10000 |  | > 30000 | 100 | > 10000 |  |  |  | 
7 | Cn1c(=O)c2[nH]c(Cc3ccc(OCCCn4ccnc4)cc3)nc2n(C)c1=O | > 30000 | 83 | 3170 |  | > 30000 | 50 | > 10000 | > 9.5 | > 3.2 |  | > 9.5
8 | Cn1c(=O)c2[nH]c(-c3ccc(OCCCn4ccnc4)cc3)nc2n(C)c1=O | 890 | 108 | 42 | 71 | 2270 | 75 | 1050 | 21 | 25 |  | 54
9 | Cn1c(=O)c2[nH]c(-c3ccc(OCCN4CCCC4)cc3)nc2n(C)c1=O | 1200 | 111 | 200 | 32 | 4600 | 100 | 1970 | 6 | 9.9 |  | 23
10 | Cn1c(=O)c2nc[nH]c2n(C)c1=O.O [THEOPHYLLINE] |  | 92 |  | 89 |  | 100 |  |  |  |  | 
11 | Cn1c(=O)c2[nH]c(Cc3ccc(OCCCN4CCC5(CC4)OCCO5)cc3)nc2n(C)c1=O | > 30000 | 73 | 8090 | 23 | > 30000 | 50 | > 10000 | > 3.7 | > 1.2 |  | > 3.7
12 | Cn1c(=O)c2[nH]c(-c3ccc(OCCN4CCOCC4)cc3)nc2n(C)c1=O | 2580 | 104 | 310 | 45 | 2740 | 100 | 1340 | 8.3 | 4.3 |  | 8.8
13 | Cn1c(=O)c2[nH]c(-c3ccc(OCCC4CCNCC4)cc3)nc2n(C)c1=O | 1330 | 121 | 290 | 22 | 6510 | 75 | 2900 | 4.6 | 10 |  | 22
14 | CN(C)CCOc1ccc(-c2nc3c([nH]2)c(=O)n(C)c(=O)n3C)cc1 | 1820 | 111 | 400 | 39 | 9380 | 100 | 4950 | 4.6 | 12 |  | 24
